Screening results: PubChem, several laboratories
Shown are actives, neighbours in structure and some others; about 3.7% of the full set was active somewhere.
MC4R antagonist: blocks human MC4R cAMP signaling; MC4R-expressing cells, MTII-stimulated cAMP, LANCE TR-FRET; inhibition, % at 6.5 µM; P32245; hit rate 0.48% among 360,000;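 active = inhibition above its plate's cutoff, the mean of tested wells on that plate plus 3 SD, cut at about 29% in these data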
Target sequence (P32245 whole entry, looked up): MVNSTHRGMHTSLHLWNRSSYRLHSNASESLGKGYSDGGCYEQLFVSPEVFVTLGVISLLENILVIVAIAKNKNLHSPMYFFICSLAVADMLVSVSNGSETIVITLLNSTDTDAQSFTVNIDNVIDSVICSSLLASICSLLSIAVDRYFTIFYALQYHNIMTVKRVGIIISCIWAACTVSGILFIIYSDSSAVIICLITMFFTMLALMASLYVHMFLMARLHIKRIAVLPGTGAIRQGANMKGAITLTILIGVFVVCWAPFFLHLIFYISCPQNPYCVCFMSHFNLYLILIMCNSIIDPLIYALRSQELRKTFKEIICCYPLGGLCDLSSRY
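Assay system: U2OS cells stably expressing human melanocortin 4 receptor (MC4R) / Dosing: 6.5 µM / Timing: compound 30 min, challenge 1 h, detection 1 h / Measured by: Eu-cAMP/anti-cAMP TR-FRET, emission 671 nm / Replicates: singlicate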
Exocytosis inh: blocks lytic granule exocytosis | TALL-104 LAMP-1 surface exposure, flow cytometry; cells stimulated with thapsigargin and PMA | inhibition, % at 10 µM | hit rate 0.66% among 360,000;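 active = inhibition above about 55%, limit read from the data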
Myeloid diff MLP: myeloid differentiation induction | ER-HoxA9 myeloid progenitors, lysozyme-GFP differentiation, flow cytometry | calls only at 10 µM | hit rate 1% among 360,000 | AID 624256;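 active = normalized GFP-positive differentiation at or above the plate's own cutoff, the solvent-only control mean plus 3 SD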;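 note: cells exposed to compound for four days before flow analysis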
EBI2 block: blocks human EBI2 receptor beta-arrestin signaling | AID 651636 | inhibition, % at 5 µM | EBI2 beta-arrestin recruitment, luminescence, 7a,25-OHC stimulated | hit rate 0.81% among 360,000 | P32249; in the data active = inhibition above about 38%;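 note: enzyme fragment complementation signal reports receptor beta-arrestin coupling in cells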
Target sequence (P32249 whole entry, looked up, the tested form may be a part): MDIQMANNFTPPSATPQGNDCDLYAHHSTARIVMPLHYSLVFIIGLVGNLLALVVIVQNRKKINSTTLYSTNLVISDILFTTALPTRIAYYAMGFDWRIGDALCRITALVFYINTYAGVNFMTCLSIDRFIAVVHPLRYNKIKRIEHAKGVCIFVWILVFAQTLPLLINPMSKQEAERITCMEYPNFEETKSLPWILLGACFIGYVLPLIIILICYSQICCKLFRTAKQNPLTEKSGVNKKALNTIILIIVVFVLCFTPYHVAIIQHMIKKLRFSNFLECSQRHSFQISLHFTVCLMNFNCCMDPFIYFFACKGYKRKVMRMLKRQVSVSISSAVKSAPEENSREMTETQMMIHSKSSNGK
MC4R ag barr: activates human MC4R beta-arrestin recruitment. P32245. U2OS MC4R beta-arrestin complementation, luminescence; percent of melanotan II response, DMSO zero. activation, % at 8.9 µM. hit rate 0.98% among 360,000;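 active = activation above a per-plate cutoff, the mean activation of sample wells on that plate plus 3 SD, cut at about 8% in these data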
EBI2 conf: EBI2 (human) antagonism, single concentration confirmation; shares compounds with EBI2 block; EBI2 beta-arrestin luminescence, 7a,25-OHC antagonism; inhibition, % at 5 µM; hit rate 29% among 2,400; AID 651997;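 active = inhibition of at least 50%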
EBI2 agonist: activates EBI2, counter-screen for EBI2 antagonists. shares compounds with EBI2 block. EBI2-expressing cells, agonist mode, luminescence, 60 min; 0% vehicle, 100% 7α,25-dihydroxycholesterol control. activation, % at 5 µM. 2,400 tested, under 10 active;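 active = activation of at least 50%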
bGal cs: counter-screen for EBI2 antagonists: E. coli beta-galactosidase inhibition; inhibition, % at 5 µM; AID 652176; hit rate 1% among 2,400; shares compounds with EBI2 block; purified beta-galactosidase, luminescent Galacton Star, 15 min;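 active = replicate-average signal at least 3 plate SD below neutral wells, shown as high inhibition, flagging enzyme-inhibiting false positives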;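 note: higher means stronger loss of beta-gal luminescence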
Large screens that a line does not name were inactive (follow-up assays come after a bar, where shown).

OCc1cccc(-c2cnc3c(Nc4cccc(OC(F)(F)C(F)F)c4)nccn23)c1	EBI2 block 51.3 | EBI2 conf 50.9 | EBI2 agonist inactive | bGal cs inactive
COc1ccc(NC(=O)C2CCC(CNS(=O)(=O)c3cccs3)CC2)cc1 (stereo not given)	EBI2 block 47 | EBI2 conf inactive | EBI2 agonist inactive | bGal cs inactive
Cc1cccc(C)c1NCc1nnc(SCC(=O)Nc2nc(-c3ccccc3)cs2)n1-c1ccccc1	none
O=C(Nc1cccc(F)c1)c1ccc(-c2cccnc2)c2ccoc12	none
COc1ccc(C2CC(c3ccccc3)=NN2C(=O)COC(=O)c2cc(S(=O)(=O)N3CCOCC3)ccc2F)cc1 (stereo not given)	EBI2 block 54.0 | EBI2 conf 52.5 | EBI2 agonist inactive | bGal cs inactive
O=C(CSc1nnnn1-c1ccccc1)Nc1ccc(Cl)cc1	none
COc1ccc(OCC(O)CN2CCC(CN3C(=O)c4cccc5cccc(c45)C3=O)CC2)cc1 (stereo not given)	Myeloid diff MLP inconclusive, EBI2 block 44 | EBI2 conf inactive | EBI2 agonist inactive | bGal cs inactive
COc1ccc(NC(=O)/C(C#N)=C\c2ccc(N3CCOCC3)o2)cc1	none
CC1(C)CC(=O)C(C=Nc2cccnc2/N=C/C2=C(O)CC(C)(C)CC2=O)=C(O)C1	EBI2 block 96 | EBI2 conf 93 | EBI2 agonist inactive | bGal cs 80
COc1ccc([C@H]2CC(=O)C=C(c3cccc(OC(F)(F)F)c3)C2)cc1	none
COc1ccc(-c2cc3nc(-c4ccccc4)cc(N4CCCC(O)C4)n3n2)cc1 (stereo not given)	EBI2 block 66 | EBI2 conf 55 | EBI2 agonist inactive | bGal cs inactive
O=c1ccn(Cc2ccccc2)c(SCc2ccccc2)n1	none
O=[N+]([O-])c1ccc(N2CCC(=NOCc3ccc(Cl)cc3)CC2)cc1	EBI2 block 53 | EBI2 conf inactive | EBI2 agonist inactive | bGal cs inactive
CN(CCc1ccccc1)c1cc2c(c3c1ccn3C)C1CCC2C1 (stereo not given)	none (no result: MC4R antagonist, MC4R ag barr)
Cc1ccc(-c2cc(C(=O)OC3CCOC3=O)c3ccccc3n2)c(C)c1 (stereo not given)	none
COc1ccc(-n2c(Cc3cccn3C)nnc2SCC(=O)NCc2ccc(F)cc2)cc1	none
CC(=O)N[C@H]1[C@H]([C@H](O)[C@H](O)CO)O[C@](O)(C(=O)O)C[C@@H]1O	none
Cc1ccccc1Oc1ncnc2oc(-c3ccccc3)cc12	EBI2 block 65 | EBI2 conf inactive | EBI2 agonist inactive | bGal cs inactive
O=C(c1ccc(Cl)c(Cl)c1)c1cc(-c2ccccn2)c(N2CCOCC2)s1	EBI2 block 65 | EBI2 conf inactive | EBI2 agonist inactive | bGal cs inactive
Cc1ccc(/C=N/Nc2ccc3c(C(F)(F)F)cc(C(F)(F)F)nc3n2)cc1	EBI2 block 55 | EBI2 conf inactive | EBI2 agonist inactive | bGal cs inactive
CC1(C(=O)Nc2cnc3ccccc3c2)CCN1Cc1ccccc1OC(F)F (stereo not given)	none
COc1ccc(-c2noc(CSc3nnc(Cc4ccccc4)n3-c3ccc(Cl)cc3)n2)cc1	EBI2 block 39 | EBI2 conf inactive | EBI2 agonist inactive | bGal cs inactive
Cc1cccc(C)c1N1C(=O)c2ccccc2NC(=O)C1C(=O)NCCc1ccccc1F (stereo not given)	none (no result: MC4R antagonist, MC4R ag barr)
CC1CCCC(C)N1C(=O)COC(=O)c1cccnc1Cl (stereo not given)	none
CC(C)CN(C(=O)COC(=O)c1ccc(Br)o1)c1c(N)n(Cc2ccccc2)c(=O)[nH]c1=O	none
CN1CCN(C(=O)c2cc3sc4ccccc4c3s2)CC1	EBI2 block 95 | EBI2 conf 70 | EBI2 agonist inactive | bGal cs inactive
Cc1c([N+](=O)[O-])cc(C(=O)Oc2cccc(C(=S)N3CCOCC3)c2)cc1[N+](=O)[O-]	none
Cc1cccc(NC(=O)/C(C#N)=C/c2ccc(F)cc2)n1	none
O=C(c1cc(-c2ccccc2)on1)N1CCN(Cc2ccc3c(c2)OCO3)CC1	EBI2 block 50 | EBI2 conf inactive | EBI2 agonist inactive | bGal cs inactive
O=C(c1cc2ccccc2o1)N1CCN(Cc2nc3ccccc3s2)CC1	EBI2 block 68.3 | EBI2 conf 54.6 | EBI2 agonist inactive | bGal cs inactive
COc1ccc(OCC(=O)N2CCN(S(=O)(=O)c3ccc(Cl)s3)CC2)cc1	EBI2 block 87.0 | EBI2 conf 79.3 | EBI2 agonist inactive | bGal cs inactive
CC1CCN(C(=O)CSc2nnc(Cc3cccn3C)n2CCc2ccccc2)CC1	Myeloid diff MLP inconclusive, EBI2 block 47 | EBI2 conf inactive | EBI2 agonist inactive | bGal cs inactive
COc1ccccc1N1CCN(S(=O)(=O)CCNC(=O)COc2ccccc2)CC1	EBI2 block 68.5 | EBI2 conf inactive | EBI2 agonist inactive | bGal cs inactive
Cc1ccc([N+](=O)[O-])cc1N(CC(=O)Nc1ccc(S(=O)(=O)Nc2cccc(C(F)(F)F)c2)cc1)S(C)(=O)=O	EBI2 block 84 | EBI2 conf 65 | EBI2 agonist inactive | bGal cs inactive
COc1ccc2[nH]c3c(c2c1)CCN1C(=O)C(CC(=O)NCC24CC5CC(CC(C5)C2)C4)C[C@H](C(=O)N(C(C)C)C(C)C)[C@@]31C (stereo not given in full)	none
O=S(=O)(Nc1ccccc1OC(F)F)c1ccc(S(=O)(=O)N2CCCC2)cc1	none
O=C(O)c1ccc(COc2ccc3c4c(c(=O)oc3c2)CCC4)o1	none
CN(CC(=O)Nc1ccc(Cl)c(C(F)(F)F)c1)C(=O)c1ccc2c(c1)NC(=O)CS2	none
COc1ccc(-n2c(Cc3cccn3C)nnc2SCC(=O)N2CCCc3ccccc32)cc1	EBI2 block 38 | EBI2 conf inactive | EBI2 agonist inactive | bGal cs inactive
Cc1ccc(Cl)cc1N1CCN(C(=O)c2cc3c(=O)[nH]c4ccccc4c3n2C)CC1	EBI2 block 73 | EBI2 conf 63 | EBI2 agonist inactive | bGal cs inactive
COc1ccc(-c2cc3nc(-c4ccccc4)cc(N4CCC(O)CC4)n3n2)cc1	EBI2 block 64 | EBI2 conf 56 | EBI2 agonist inactive | bGal cs inactive
O=C(c1cc2cc(Br)ccc2o1)N1CCN(c2ccccc2)CC1	EBI2 block 53 | EBI2 conf inactive | EBI2 agonist inactive | bGal cs inactive
O=C(Cn1cc(C(F)(F)F)ccc1=O)N/N=C/c1ccc(O)cc1	none
CCOc1ccc(NC(=S)Nc2cc(OC)c(Cl)cc2OC)cc1	EBI2 block 65 | EBI2 conf inactive | EBI2 agonist inactive | bGal cs inactive
COc1ccc(-n2c(Cc3cccn3C)nnc2SCC(=O)Nc2cccc(F)c2)cc1	EBI2 block 56 | EBI2 conf inactive | EBI2 agonist inactive | bGal cs inactive
O=C(c1cc2ccccc2o1)N1CCN(c2ncccn2)CC1	EBI2 block 59 | EBI2 conf inactive | EBI2 agonist inactive | bGal cs inactive
